# DSG3 Ab inh: human desmoglein-3 autoantibody binding inhibition; P32926; DSG3-coupled beads, scFv-anti-DSG3-GFP binding, flow cytometry; stronger effect = lower value; binding (percent of control), % at 10 µM; 310,000 tested, 0.48% active; AID 588358;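 active = binding more than 3 SD below its plate's average and above zero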;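 note: hits lower antibody fragment binding to DSG3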
# Target sequence (P32926 whole entry, looked up, the tested form may be a part): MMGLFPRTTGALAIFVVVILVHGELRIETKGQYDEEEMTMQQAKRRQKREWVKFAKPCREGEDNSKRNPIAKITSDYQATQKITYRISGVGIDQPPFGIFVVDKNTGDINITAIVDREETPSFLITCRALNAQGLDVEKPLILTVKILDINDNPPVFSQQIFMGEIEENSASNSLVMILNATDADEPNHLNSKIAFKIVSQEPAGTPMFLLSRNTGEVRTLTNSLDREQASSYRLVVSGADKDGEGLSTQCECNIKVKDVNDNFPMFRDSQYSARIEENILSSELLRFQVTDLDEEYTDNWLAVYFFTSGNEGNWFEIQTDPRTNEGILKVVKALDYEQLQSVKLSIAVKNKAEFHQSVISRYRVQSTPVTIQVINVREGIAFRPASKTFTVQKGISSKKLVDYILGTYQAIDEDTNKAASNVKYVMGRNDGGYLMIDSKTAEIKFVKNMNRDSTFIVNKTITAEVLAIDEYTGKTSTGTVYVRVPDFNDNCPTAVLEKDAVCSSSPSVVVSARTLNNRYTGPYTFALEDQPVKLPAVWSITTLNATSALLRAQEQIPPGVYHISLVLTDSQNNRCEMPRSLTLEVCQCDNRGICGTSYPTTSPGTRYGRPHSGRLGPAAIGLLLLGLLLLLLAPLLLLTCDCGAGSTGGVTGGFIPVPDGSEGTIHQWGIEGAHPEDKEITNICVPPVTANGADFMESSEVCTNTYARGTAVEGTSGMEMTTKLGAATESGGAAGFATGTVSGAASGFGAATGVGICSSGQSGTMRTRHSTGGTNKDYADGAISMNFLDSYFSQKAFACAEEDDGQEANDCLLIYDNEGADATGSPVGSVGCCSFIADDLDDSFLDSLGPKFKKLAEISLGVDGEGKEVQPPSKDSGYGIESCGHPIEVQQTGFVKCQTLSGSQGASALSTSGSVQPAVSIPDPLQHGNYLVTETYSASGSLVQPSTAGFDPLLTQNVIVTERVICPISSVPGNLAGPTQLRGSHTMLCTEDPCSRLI
# Mcl1-Noxa inh: disrupts binding of human Mcl-1 to Noxa peptide; Q07820; TR-FRET Mcl-1/Noxa peptide binding, 2 h; inhibition, % at 21.7 µM; 220,000 tested, 1.5% active; AID 1022;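 active = compounds that cut the protein-peptide binding signal by more than 50% relative to plate controls in a single-dose test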;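 note: His-tagged Mcl-1 with rhodamine Noxa BH3 peptide and terbium anti-His antibody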
# T cell HTS: T cell immune modulators affecting CD8 T cell-vesicle binding | response (vesicle binding), % at 7 µM | 2C CD8+ T cell-vesicle binding, flow cytometry; stronger effect = lower value | 330,000 tested, 0.068% active;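 active = response, share of CD8 T cells binding vesicles, and their 90th percentile fluorescence all below set limits, cut at about 80% in these data, passing the limit was not always enough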;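 note: values below 100% mean blocked vesicle binding to the CD8+ T cells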
#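 Material: murine 2C transgenic CD8+ T lymphocytes / Also added: QL9-peptide-loaded Drosophila micro-vesicles bearing Ld, ICAM-1 and B7-1 / Schedule: binding step 1.5 h, 37 °C, antibody labelling 20 min, ice / Signal: flow cytometry, PE anti-B7-1 (FL2) versus Alexa647 anti-CD8 (FL8), PFA-fixed / Evaluation: percent CD8+ FL2 mean versus row control / Benchmarks: naked versus QL9-loaded vesicles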
# Mcl1-Bid inh: disrupts binding of human Mcl-1 to Bid peptide. 220,000 tested, 0.97% active. inhibition, % at 21.7 µM. TR-FRET Mcl-1/Bid-Dy647 peptide binding, 1536-well. AID 1021;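 active = compounds that cut the binding signal by more than half at the single screening dose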;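 note: His-tagged Mcl-1 with europium anti-His antibody binding Bid BH3 peptide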
# MCL1-BIM inh: inhibitors of human MCL1 binding to BIM-BH3 peptide | Q07820 | GST-MCL1 / FITC-Bim-BH3 fluorescence polarization | inhibition, % at 10.9 µM | 320,000 tested, 0.68% active;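 active = inhibition above the mean inhibition of all tested compounds plus 3 SD, set per campaign, cut at about 40% in these data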;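 note: higher means more loss of mP so more displacement of Bim peptide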
# Mcl-1 Bim block: disrupts Bim peptide binding to human Mcl-1 | 190,000 tested, 0.1% active | Bead-based flow cytometry, Bim peptide-Mcl-1 binding | inhibition, % at 10 µM | Q07820; in the data active = inhibition above about 40%
# A number is an active result; – = inactive; · = not tested or not shown. Only some compounds are listed: those with a hit (about 2.3% of all), similar ones and a draw of the others.
SMILES,DSG3 Ab inh,Mcl1-Noxa inh,T cell HTS,Mcl1-Bid inh,MCL1-BIM inh,Mcl-1 Bim block
Cc1ccc(NC(=O)c2cc(S(=O)(=O)N3CCOCC3)cn2C)cc1F,–,·,–,·,–,·
N#CCCN(Cc1ccccc1)C(=O)CCC(=O)c1ccc(F)cc1,–,·,·,·,·,·
O=[N+]([O-])c1ccc2sc(SCc3nc4ccccn4c3Br)nc2c1,·,56,–,–,–,–
CC(=O)Nc1ccc(C(=O)Nc2cccc(-c3cnc4ccccc4n3)c2)cc1,–,76,·,–,·,–
COc1cc2ccccc2cc1C(=O)N1CCN(c2ccccc2O)CC1,–,·,–,·,–,·
COc1ccccc1CNC(=O)OCc1nccnc1C(=O)Nc1ccc(Br)cn1,–,·,–,·,–,·
O=C(O)CN1C(=O)/C(=C\c2cc(Br)ccc2OCc2ccccc2Cl)SC1=S,–,·,–,·,57,·
O=C(Cc1ccccc1)NCCc1ccc(Cl)cc1Cl,–,–,–,–,–,–
CC1=C(C(=O)OCc2ccccc2)C(/C=C/c2ccccc2)NC(=S)N1 (centres undefined),–,–,–,54,–,–
COc1nc(Nc2ccc(C(C)C)cc2)nc(OC)n1,–,–,0.0,–,–,–
COc1ccc(NC(=O)c2cc(-c3ccc(C)o3)nc3ccccc23)cc1OC,·,64,–,–,–,–
COc1ccc(N2CCN(S(=O)(=O)c3ccc(OC)c(C(=O)N4CCCC4)c3)CC2)cc1,–,·,–,·,–,·
Cc1ccc(CSc2nnc(SCC(=O)N/N=C/C=C/c3ccco3)s2)cc1,–,–,–,–,–,–
O=C(C1CCN(S(=O)(=O)c2cccc3cccnc23)CC1)N1CCCC1,89,–,–,–,–,–
O=C(CSc1nnnn1-c1ccc(F)cc1)c1ccc(O)c(O)c1,–,57,–,–,–,–
CN1CCC(=C2c3ccccc3C(O)c3ccccc32)CC1 (centres undefined),–,–,–,–,–,·
Nc1nnc(CC(=O)N/N=C/c2ccc(-c3ccc(Cl)cc3Cl)o2)s1,–,51.1,–,–,–,·
COCCCNC(=O)c1cc2c(=O)n3cc(C)ccc3nc2nc1NCC1CCCO1 (centres undefined),·,–,–,65.6,–,–
Cc1cc(NC(=O)/C=C/c2ccccc2Cl)no1,–,–,–,–,–,–
NC1=NC(=O)/C(=C\c2ccc(-c3ccc(Cl)cc3)o2)S1,–,·,–,·,–,·
Cn1c(N)nc2nc(CCc3ccccc3)c(=O)[nH]c2c1=O,–,·,–,·,40.9,·
CCCCN(C)CCCNC(=O)c1cn(CC)c2ccc(S(=O)(=O)N3CCc4ccccc4C3)cc2c1=O,–,52.7,–,–,–,–
O=C(c1ccco1)N1CCN(CCCCN2C(=O)c3ccccc3C2=O)CC1,–,–,–,–,–,–
Cc1ccc(C2=Nc3ccc(Br)cc3C(c3ccncc3)=NN2)cc1,–,–,–,–,–,–
Clc1ccc(OCCCn2cncn2)cc1Cl,–,–,–,56,–,–
SMILES,DSG3 Ab inh,Mcl1-Noxa inh,T cell HTS,Mcl1-Bid inh,MCL1-BIM inh,Mcl-1 Bim block
O=C(C=CC(=O)OC1CCCCC1)OC1CCCCC1,–,·,·,·,·,·
CCOc1ccc(C(=O)NCCc2ccccc2)cc1,–,–,–,–,–,–
Cc1ccc(-c2cc(C(=O)N3CCCCC3)c3ccccc3n2)cc1C,–,·,–,·,–,·
C=CCn1c(SCC(=O)O)nnc1-c1cccc(Cl)c1,·,70,–,–,–,–
COC(=O)c1c(NC(=O)COC(=O)c2ccc(Cl)nc2)sc(C)c1C,–,·,48.6,·,–,·
CC(=O)n1cc(Nc2ccc([N+](=O)[O-])cc2)c2ccccc21,–,65,–,–,–,–
CCOC(=O)c1c(CSc2ccccc2)n(C)c2cc(Br)c(O)c(CN(C)C)c12,–,–,–,–,–,·
O=C(NCCCN1CCCC1=O)c1ccc2c(c1)OCO2,–,–,–,61.9,–,–
O=C(CN1CCN(c2ccc(O)cc2)CC1)Nc1ccc(S(=O)(=O)N2CCCC2)cc1,73,·,–,·,·,·
CC(C)n1ncc2c(C(=O)Nc3cccc(S(=O)(=O)N(C)C)c3)cc(C3CC3)nc21,–,·,–,·,–,·
Cc1ccc(S(=O)(=O)CCSc2cccc(C(=O)Nc3ccccc3C(=O)O)c2)cc1,–,68.3,–,–,–,–
O=C(COC(=O)c1ccc(-c2ccc([N+](=O)[O-])cc2)o1)NC(=O)NC1CCCCC1,–,–,–,–,–,–
COc1cc(/C=C2\CCCc3c2nc2ccccc2c3C(=O)O)cc(OC)c1O,–,–,–,–,–,·
S=c1[nH]nc(-c2ccco2)n1/N=C/c1cccc(Cl)c1Cl,–,71.7,–,–,–,–
CCOc1ccc(C(=O)NC2CCN(C(=S)Nc3ccccc3C)CC2)cc1,-5.5,–,–,–,–,–
CC1CCN(C(=O)CCC(=O)Nc2ccc([N+](=O)[O-])cc2)CC1,–,·,·,·,·,·
Cc1ccc(NC(=O)c2cccc(C(=O)Nc3ccc(C)cc3C(=O)O)c2)c(C(=O)O)c1,–,·,–,·,–,·
Cc1ccc(-c2cc(C(=O)Nc3nccs3)c3ccccc3n2)o1,–,67,–,–,–,–
CCOc1cc(CNc2ccc(N3CCCC3)cc2)cc(Cl)c1OC,–,76,–,–,–,–
Cc1ccc(S(=O)(=O)NC(=O)COc2ccccc2C)c(C)c1,–,·,–,·,–,·
CCOC(=O)N1CCN(c2c(NCCCN(CC)Cc3ccccc3)c(=O)c2=O)CC1,–,77,–,–,–,–
CCOc1cc(C=C2C(=O)c3ccccc3C2=O)ccc1OCC(=O)Nc1ccc(C)cc1,–,–,–,86,–,–
CCCNC(=O)CCCCn1c(=S)[nH]c2c([nH]c3ccc(OC)cc32)c1=O,–,–,–,–,–,–
COc1ccc2cc([C@H](C)C(=O)N(C)Cc3ccccc3N3CCCC3)ccc2c1,–,·,–,·,–,·
CC1=C(C#N)c2nc(N)c(C#N)c(C)c2/C1=C\c1ccc(-c2ccccc2C(=O)O)o1,–,81.7,·,–,·,–
SMILES,DSG3 Ab inh,Mcl1-Noxa inh,T cell HTS,Mcl1-Bid inh,MCL1-BIM inh,Mcl-1 Bim block
O=C(Nc1ccc(F)c(Cl)c1)c1ccc2c(=O)n3c(nc2c1)CCCCC3,–,–,–,–,–,61.0
CCC(=O)N1CCCc2cc(S(=O)(=O)N3CCN(c4ccccc4F)CC3)ccc21,–,65.2,–,–,–,–
CCN(CC)c1ccc(NC(=O)c2nc3nc(C)cc(C(F)F)n3n2)cc1,–,58,–,–,–,–
O=c1c2c(nc3cc(-c4ccccc4)[nH]n13)CCS2,–,61,–,–,–,–
N#CCC(=O)N/N=C/c1cc(Br)ccc1OCc1cccc2ccccc12,–,·,–,·,–,·
COc1ccc2cc3c(N)nn(C(=O)c4ccc(Cl)c([N+](=O)[O-])c4)c3nc2c1,–,–,–,54,–,–
CC(=O)N1c2ccc(S(=O)(=O)NCCC(=O)Nc3ccc(F)cc3C)cc2CC1C (centres undefined),–,·,–,·,–,·
CCOCCCNC(=O)Cn1cnc2c(cnn2-c2ccc(C)c(C)c2)c1=O,–,·,–,·,–,·
O=C(Nc1ccc(Cl)cc1)c1nc[nH]c1C(=O)NCCCNC(=O)c1[nH]cnc1C(=O)Nc1ccc(Cl)cc1,·,·,–,·,·,·

# Assay outcomes: PubChem, several laboratories
